Data as given in ChEMBL document CHEMBL1152744, “Select pyrimidinones inhibit the propagation of the malarial parasite, Plasmodium falciparum” (Bioorg Med Chem, 2009).

Legend:
Plasmodium falciparum [1] = assay: Antimalarial activity against chloroquine-resistant Plasmodium falciparum Dd2 infected human erythrocytes after 72 hrs by [3H]hypoxanthine uptake; assay type: functional, organism-based
Procedure, shortened: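 Asexual blood-stage P. falciparum Dd2 (chloroquine-resistant) in human erythrocytes, exposed to compound for 72 h, with [3H]hypoxanthine added for the last 24 h. Dose-response series were run, and IC50 was calculated by linear regression on the linear portions of plotted uptake values. Chloroquine was included as an internal control.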

[2] = target: Heat shock 70 kDa protein (Plasmodium falciparum) (UniProt P11144); assay: Inhibition of Plasmodium falciparum Hsp70 ATPase activity assessed as residual enzyme activity at 300 uM relative to control
Procedure, shortened: (§1)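 Steady-state ATPase assay with P. falciparum Hsp70, yeast Ssa1 or human Hsp70. Compound at 300 μM final; activity standardized to an equal volume of DMSO, set to 1. Values are means of 6 independent experiments, ±SD where shown.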

[3] = target: Heat shock protein SSA1 (Saccharomyces cerevisiae S288c) (UniProt P10591); assay: Inhibition of Saccharomyces cerevisiae Ssa1 ATPase activity assessed as residual enzyme activity at 300 uM relative to control; procedure, shortened: as §1
[4] = target: Heat shock 70 kDa protein 1A (Homo sapiens) (UniProt P0DMV8); assay: Inhibition of human HSPA1A ATPase activity assessed as residual enzyme activity at 300 uM relative to control; procedure, shortened: as §1
[5] = Cytotoxicity against human HepG2 cells; assay type: cell-based
Procedure, shortened: (§2)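 GI50 measured in HepG2 hepatocellular carcinoma and WI-38 embryonic diploid lung cells, calculated relative to a DMSO (negative) control.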

[6] = Cytotoxicity against human WI38 cells; assay type: cell-based, WI-38; procedure, shortened: as §2
Plasmodium falciparum [7] = assay: Antimalarial activity against chloroquine-resistant Plasmodium falciparum Dd2 infected human erythrocytes at 5 uM after 72 hrs as inhibition of [3H]hypoxanthine uptake; assay type: functional
Procedure, shortened: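 Single-point screen of Dd2 asexual blood stages in human red cells at final concentrations of 1 μM and 5 μM, with 72 h drug exposure and [3H]hypoxanthine pulse over the final 24 h. Read-out was percent inhibition of label uptake. Compounds giving >50% inhibition at 5 μM were re-screened.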

Plasmodium falciparum [8] = assay: Effect on Plasmodium falciparum Hsp70 ATPase activity assessed as fold change in Kcat at 100 uM relative to control
Procedure, shortened: (§3)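 Single-turnover ATPase assay measuring kCAT of recombinant P. falciparum Hsp70 (E. coli Rosetta 2, Ni-chelate then Q-Sepharose purified), yeast Ssa1, or human HSPA1A (E. coli-expressed, untagged or His6). Optional J-domain partners: Hlj1 1.1 μM; Ydj1 0.045 μM with Ssa1, 0.9 μM with Pf or human Hsp70. Compound at 100 μM final; activity expressed as a fraction of the DMSO-only reaction under the same conditions, set to 1.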

Plasmodium falciparum [9] = assay: Effect on Plasmodium falciparum Hsp70 ATPase activity assessed as fold change in Kcat at 100 uM in presence of J-domain containing yeast HlJ1 co-chaperone relative to control; procedure, shortened: as §3
[10] = target: Heat shock protein SSA1 (Saccharomyces cerevisiae S288c) (UniProt P10591); assay: Effect on Saccharomyces cerevisiae Ssa1 ATPase activity assessed as fold change at 100 uM in Kcat relative to control; procedure, shortened: as §3
[11] = target: Heat shock protein SSA1 (Saccharomyces cerevisiae S288c) (UniProt P10591); assay: Effect on Saccharomyces cerevisiae Ssa1 ATPase activity assessed as fold change in Kcat at 100 uM in presence of J-domain containing yeast HlJ1 co-chaperone relative to control; procedure, shortened: as §3
[12] = target: Heat shock 70 kDa protein 1A (Homo sapiens) (UniProt P0DMV8); assay: Effect on human HSPA1A ATPase activity assessed as fold change in Kcat at 100 uM relative to control; procedure, shortened: as §3
[13] = target: Heat shock 70 kDa protein 1A (Homo sapiens) (UniProt P0DMV8); assay: Effect on human HSPA1A ATPase activity assessed as fold change in Kcat at 100 uM in presence of J-domain containing Hdj1 co-chaperone relative to control
[14] = target: Heat shock protein SSA1 (Saccharomyces cerevisiae S288c) (UniProt P10591); assay: Effect on Saccharomyces cerevisiae Ssa1 ATPase activity assessed as fold change in Kcat at 100 uM in presence of J-domain containing yeast Ydj1 co-chaperone relative to control; procedure, shortened: as §3
[15] = target: Heat shock 70 kDa protein 1A (Homo sapiens) (UniProt P0DMV8); assay: Effect on human HSPA1A ATPase activity assessed as fold change in Kcat at 100 uM presence of J-domain containing yeast Ydj1 co-chaperone relative to control; procedure, shortened: as §3
[16] = target: Heat shock 70 kDa protein 1A (Homo sapiens) (UniProt P0DMV8); assay: Inhibition of human Hsp70 ATPase activity assessed as reduction of rate of ATP hydrolysis; set-up: scale not given: the % may be the effect or the level left
[17] = target: Heat shock protein SSA1 (Saccharomyces cerevisiae) (UniProt P10591); assay: Effect on yeast Hsp70 Ssa1 ATPase activity assessed as fold change in Kcat at 100 uM relative to control

Sequence of Heat shock 70 kDa protein (Plasmodium falciparum) (P11144 whole entry): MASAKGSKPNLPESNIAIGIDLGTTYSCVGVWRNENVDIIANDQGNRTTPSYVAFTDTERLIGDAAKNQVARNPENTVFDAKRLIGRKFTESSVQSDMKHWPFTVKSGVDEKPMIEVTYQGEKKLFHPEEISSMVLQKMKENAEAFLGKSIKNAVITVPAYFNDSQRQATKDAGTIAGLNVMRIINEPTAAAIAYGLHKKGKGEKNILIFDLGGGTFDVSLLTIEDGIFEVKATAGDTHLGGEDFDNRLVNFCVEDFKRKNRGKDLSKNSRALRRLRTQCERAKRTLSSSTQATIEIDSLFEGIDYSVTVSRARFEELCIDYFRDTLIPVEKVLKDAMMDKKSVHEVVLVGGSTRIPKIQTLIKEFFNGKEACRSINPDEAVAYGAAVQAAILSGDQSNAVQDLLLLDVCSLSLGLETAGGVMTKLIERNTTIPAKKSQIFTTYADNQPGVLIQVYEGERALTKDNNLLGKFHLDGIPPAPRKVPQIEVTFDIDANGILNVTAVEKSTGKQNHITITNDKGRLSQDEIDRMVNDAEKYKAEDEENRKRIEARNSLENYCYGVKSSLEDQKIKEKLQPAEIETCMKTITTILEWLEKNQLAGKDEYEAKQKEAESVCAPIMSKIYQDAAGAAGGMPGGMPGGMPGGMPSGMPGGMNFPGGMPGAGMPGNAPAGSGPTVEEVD
Sequence of Heat shock protein SSA1 (Saccharomyces cerevisiae S288c) (P10591 whole entry): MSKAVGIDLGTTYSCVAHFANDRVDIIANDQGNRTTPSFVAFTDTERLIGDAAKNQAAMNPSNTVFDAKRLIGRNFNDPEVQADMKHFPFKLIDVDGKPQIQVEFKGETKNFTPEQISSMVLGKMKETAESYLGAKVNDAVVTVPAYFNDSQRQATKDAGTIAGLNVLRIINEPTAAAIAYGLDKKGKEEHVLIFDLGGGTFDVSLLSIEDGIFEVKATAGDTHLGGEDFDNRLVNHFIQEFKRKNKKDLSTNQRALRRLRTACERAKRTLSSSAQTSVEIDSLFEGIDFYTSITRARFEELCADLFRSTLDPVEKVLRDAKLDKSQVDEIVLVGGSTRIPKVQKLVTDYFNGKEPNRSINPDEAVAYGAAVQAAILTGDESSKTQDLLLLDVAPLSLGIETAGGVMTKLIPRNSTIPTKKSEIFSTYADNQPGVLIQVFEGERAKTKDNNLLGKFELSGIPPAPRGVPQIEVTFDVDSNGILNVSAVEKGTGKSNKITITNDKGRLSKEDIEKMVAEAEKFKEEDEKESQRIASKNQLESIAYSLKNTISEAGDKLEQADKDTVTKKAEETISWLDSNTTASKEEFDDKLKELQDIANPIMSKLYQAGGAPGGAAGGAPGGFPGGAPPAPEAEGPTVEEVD
Sequence of Heat shock 70 kDa protein 1A (Homo sapiens) (P0DMV8 2-641 limits assumed): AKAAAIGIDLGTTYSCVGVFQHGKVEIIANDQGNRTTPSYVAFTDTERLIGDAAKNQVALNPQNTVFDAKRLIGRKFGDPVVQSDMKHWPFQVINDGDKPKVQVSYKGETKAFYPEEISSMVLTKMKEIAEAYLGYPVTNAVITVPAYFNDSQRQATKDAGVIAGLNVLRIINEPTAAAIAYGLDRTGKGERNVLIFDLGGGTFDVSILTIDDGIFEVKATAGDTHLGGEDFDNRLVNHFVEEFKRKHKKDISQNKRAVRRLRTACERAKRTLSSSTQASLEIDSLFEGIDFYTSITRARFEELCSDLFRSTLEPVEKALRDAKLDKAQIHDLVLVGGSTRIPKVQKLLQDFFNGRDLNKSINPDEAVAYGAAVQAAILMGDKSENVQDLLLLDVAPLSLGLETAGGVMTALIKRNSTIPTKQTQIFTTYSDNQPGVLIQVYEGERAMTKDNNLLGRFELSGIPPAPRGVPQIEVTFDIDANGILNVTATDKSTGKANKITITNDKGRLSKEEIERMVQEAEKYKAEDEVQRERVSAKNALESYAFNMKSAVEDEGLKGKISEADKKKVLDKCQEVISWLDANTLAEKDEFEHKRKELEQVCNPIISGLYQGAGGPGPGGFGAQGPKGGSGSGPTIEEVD

SMILES | IC50 (Plasmodium falciparum [1]) [nM] | fold change (FC) [2] | fold change (FC) [3] | fold change (FC) [4] | GI50 [5] [nM] | GI50 [6] [nM] | inhibition at 5 µM (Plasmodium falciparum [7]) [%] | fold change (FC) (Plasmodium falciparum [8]) | fold change (FC) (Plasmodium falciparum [9]) | fold change (FC) [10] | fold change (FC) [11] | fold change (FC) [12] | fold change (FC) [13] | fold change (FC) [14] | fold change (FC) [15] | Activity [16] [%] | fold change (FC) [17]
COC(=O)c1cc(-c2ccccc2)n(CCNC(=O)CCCCCN2C(=O)NC(c3ccc(-c4ccccc4)cc3)C(C(=O)OCc3ccccc3)=C2C)c1C (configuration not stated) | 50 | 1.01 | 1.2 | 0.72 | > 10000 | > 10000 | > 50 | 2.7 | -1.1 | 13.3 | -6.5 | 3.5 | 5.3 | -1.7 | 1.5 | 30 | 
CC(=O)O[C@H]1C(=O)[C@@]2(C)[C@H]([C@H](OC(=O)c3ccccc3)[C@]3(O)C[C@H](OC(=O)[C@H](O)[C@@H](NC(=O)c4ccccc4)c4ccccc4)C(C)=C1C3(C)C)[C@]1(OC(C)=O)CO[C@@H]1C[C@@H]2O [PACLITAXEL] |  |  |  |  | 1 | 13.7 |  |  |  |  |  |  |  |  |  |  | 
CCCCCCN(C(=O)CCCCCN1C(=O)NC(c2ccc(-c3ccccc3)cc2)C(C(=O)OCc2ccccc2)=C1C)C(C(=O)NCCCC)C1CCCCC1 (configuration not stated) | 1100 | 0.74 | 0.97 | 0.95 | > 10000 | > 10000 | > 50 | 2.9 | -1.5 | -1.7 | 1.2 | 2.3 | 2.8 | -1.3 | 1.1 |  | -1.7
CCOC(=O)C1=C(C)N(CCCCCC(=O)O)C(=O)NC1c1cccc([N+](=O)[O-])c1 (configuration not stated) | 1600 | 1.01 | 0.93 | 0.85 | > 10000 | > 10000 | > 50 | 1.8 | -1.1 | 1.3 | 1 | 1.4 | 1.1 | 1.1 | -1.3 |  | 1.3
COC(=O)C1=C(Cc2ccccc2)NC(=O)NC1c1ccc2ccccc2c1 (configuration not stated) | 300 | 1 | 1.2 | 0.7 | > 10000 | > 10000 | > 50 | 1.4 | -1.2 | 2 | -1.2 | 1.3 | 2.5 | -1.3 | -1.2 | 30 | 2
CCOC(=O)C1=C(C)N(Cc2ccccc2)C(=O)NC1c1ccccc1OS(=O)(=O)c1ccccc1[N+](=O)[O-] (configuration not stated) | 100 | 0.99 | 1.1 | 0.74 | > 10000 | > 10000 | > 50 | 6.5 | 1.4 | 2.1 | 1 | 3.6 | 3.5 | -1.3 | -1.2 | 30 | 2.1
CCCCNC(=O)C(c1ccc(-c2ccccc2)cc1)N(CCN1CCOCC1)C(=O)CCCCCN1C(=O)NC(c2ccc([N+](=O)[O-])cc2)C(C(=O)OCc2ccccc2)=C1C (configuration not stated) | 200 | 0.73 | 1 | 0.74 | > 10000 | > 10000 | > 50 | 2.3 | -1.3 | -1.6 | -1.1 | 1 | 4.7 | -2.6 | 1 |  | -1.6
CC1=C(C(=O)OCc2ccccc2)C(c2ccc([N+](=O)[O-])cc2)NC(=O)N1CCCC(=O)N(CCN1CCOCC1)C(C(=O)NC(C)(C)C)c1ccc(-c2ccccc2)cc1 (configuration not stated) | 800 | 0.72 | 0.75 | 0.82 | > 10000 | > 10000 | > 50 | 2.2 | 1.4 | 1.2 | 1 | 2 | 2.9 | -1.5 | -1.1 |  | 1.2
CCCCN1C(=O)NC(c2ccc(OC)cc2)C(C(=O)OCc2ccccc2)=C1C (configuration not stated) | 200 | 0.92 | 0.95 | 0.8 | > 10000 | > 10000 | > 50 | 7.2 | -1.1 | 2.3 | 1 | 4.5 | 4.5 | -1.1 | 1.1 |  | 
CCOC(=O)C1=C(C)N(CCCC(=O)NCCn2c(-c3ccccc3)cc(C(=O)OC)c2C)C(=O)NC1c1ccc([N+](=O)[O-])cc1 (configuration not stated) | 30 | 1.02 | 0.89 | 0.8 | > 10000 | > 10000 | > 50 | 3.7 | 1.5 | -1.3 | -1.6 | 2 | 4.3 | -1.6 | -1.2 |  | -1.3
